Active and inactive are the calls of the source. No cut-off for these calls is given here. Some results are limits rather than exact numbers.

Assay [1] relates to Quadruplex DNA. The assay can be described thus: Stabilization of 5'-FAM/3'-TAMRA labelled AR1 G-quadruplex oligonucleotide (unknown origin) assessed as change in melting temperature t1/2 at 1 uM after 16 hrs in presence of 100 mM K+ by FRET assay. The class given is nucleic-acid assay. The procedure, abridged:
(§1)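 FRET melting: FAM/TAMRA dual-labelled oligos (0.25 μM) folded in 10 mM lithium cacodylate pH 7.4 with 100 mM KCl (95 °C 5 min, cooled 4 h); ligand added at 1 μM final, 16 h room temperature. FAM emission followed 30−95 °C at 1 °C/min; curves normalized 0 to 1, T1/2 at 0.5 fraction.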

In assay [2] the test system is Quadruplex DNA. The assay can be described thus: Stabilization of 5'-FAM/3'-TAMRA labelled AR3 G-quadruplex oligonucleotide (unknown origin) assessed as change in melting temperature t1/2 at 1 uM after 16 hrs in presence of 100 mM K+ by FRET assay. Format: nucleic-acid assay. Put shortly: as §1
Assay [3] in a line: Stabilization of 5'-FAM/3'-TAMRA labelled CTATAGCGCGCTATAG dsDNA (unknown origin) assessed as change in melting temperature t1/2 at 1 uM after 16 hrs in presence of 100 mM K+ by FRET assay. The procedure, abridged: as §1
For assay [4], the target named is Quadruplex DNA. Put plainly: Binding affinity to 5'-Biotinylated-AR1 G-quadruplex oligonucleotide (unknown origin) by SPR analysis. Format: nucleic-acid assay. Put shortly:
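SPR on streptavidin chip; 5′-biotinylated oligo folded by heating 95 °C 5 min in 10 mM lithium cacodylate, 150 mM KCl, then immobilized at 30 nM to about 600 RU; empty reference cell. Compound 0.7−400 nM in HEPES-KCl (pH 7.4, 0.15 M KCl, 3 mM EDTA) at 40 °C, 40 μL/min, 260 s contact, 600 s dissociation; glycine pH 2.0 regeneration; steady-state affinity fit; at least two independent runs.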

Assay [5] concerns Quadruplex DNA. The assay can be described thus: Binding affinity to 5'-Biotinylated-AR1 G-quadruplex oligonucleotide (unknown origin) by SPR analysis relative to control. Format: nucleic-acid assay.
Assay [6] concerns PNT1A. Put plainly: Cytotoxicity against human PNT1A cells assessed as reduction in cell viability after 48 hrs by MTS assay. Format: cell-based. Put shortly:
(§2)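 Cells kept in RPMI-1640 with 10% fetal calf serum, 37 °C, 5% CO2. Seeded, after 24 h treated with 0.0001, 0.001, 0.01, 0.1, 1 and 10 μM compound (DMSO stocks freshly diluted in medium) for 48 h. MTS added 4 h, absorbance 490 nm; IC50 from curves of % viability inhibition versus DMSO-treated cells against log concentration.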

Assay [7] deals with DU-145. The assay can be described thus: Cytotoxicity against human DU145 cells assessed as reduction in cell viability after 48 hrs by MTS assay. The class given is functional, cell-based. The settings on record: DU-145, 48 h. The procedure, abridged:
as §2

The subject of assay [8] is PC-3. The assay can be described thus: Cytotoxicity against human PC3 cells assessed as reduction in cell viability after 48 hrs by MTS assay. The class given is functional, cell-based. The settings on record: PC-3, 48 h. The procedure, abridged: as §2
Assay [9] concerns LNCaP. Put plainly: Cytotoxicity against human LNCAP cells expressing androgen receptor T877A point mutant assessed as reduction in cell viability after 48 hrs by MTS assay. Format: functional, cell-based. Put shortly:
as §2

The test system of assay [10] is CWR22R. The assay can be described thus: Cytotoxicity against human 22Rv1 cells expressing full length androgen receptor H875Y point mutant assessed as reduction in cell viability after 48 hrs by MTS assay. Format: functional, cell-based. The note with it: 22Rv1, 48 h. Put shortly: as §2
Assay [11] concerns Quadruplex DNA. Put plainly: Stabilization of AR G-quadruplex oligonucleotide in human 22Rv1 cells assessed as reduction in AR-FL protein level at IC50 after 48 hrs by Western immunoblot assay. The class given is cell-based.
Assay [12] has as its system Quadruplex DNA. Put plainly: Stabilization of AR G-quadruplex oligonucleotide in human 22Rv1 cells assessed as reduction in AR-VS protein level at IC50 after 48 hrs by Western immunoblot assay. Format: cell-based.
The test system of assay [13] is Quadruplex DNA. Put plainly: Stabilization of AR G-quadruplex oligonucleotide in human LNCAP cells assessed as reduction in AR mRNA expression at IC50 by RT-PCR analysis. The class given is cell-based. The note with it: TDE = time-dependent effect. Put shortly: (§3)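 Cells grown in RPMI-1640 with 10% fetal calf serum, 37 °C, 5% CO2, treated at an equitoxic concentration. Transcripts quantified by TaqMan real-time RT-PCR, normalized to RNaseP, expressed as relative quantity versus untreated cells (calibrator) by the 2−ΔΔCt method.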

In assay [14] the test system is Quadruplex DNA. The assay can be described thus: Stabilization of AR G-quadruplex oligonucleotide in human 22Rv1 cells assessed as reduction in AR mRNA expression at IC50 by RT-PCR analysis. The class given is cell-based. The note with it: TDE = time-dependent effect.
The subject of assay [15] is Quadruplex DNA. Put plainly: Stabilization of AR G-quadruplex oligonucleotide in human LNCAP cells assessed as reduction in basal AR mRNA expression at IC50 after 6 to 72 hrs by RT-PCR analysis. Format: cell-based. Put shortly:
as §3

The test system of assay [16] is Quadruplex DNA. The assay can be described thus: Stabilization of AR G-quadruplex oligonucleotide in human 22Rv1 cells assessed as reduction in basal AR mRNA expression at IC50 after 6 to 72 hrs by RT-PCR analysis. The class given is cell-based. The procedure, abridged: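 Transcripts quantified by TaqMan real-time PCR with RNaseP as normalizer; relative quantity versus untreated cells by the 2−ΔΔCt method. Panel genes measured with a 92-gene cancer-mechanism TaqMan array.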

In assay [17] the test system is Quadruplex DNA. The assay can be described thus: Stabilization of AR G-quadruplex oligonucleotide in human LNCAP cells assessed as reduction in AR-FL protein level by immunoblotting assay. The class given is cell-based. Put shortly: (§4)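 Lysate proteins immunoblotted. Vinculin or β-actin used as loading control, peroxidase-linked secondary antibodies, ECL chemiluminescent detection, autoradiography, densitometric scan. Untreated cells received DMSO.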

Assay [18] relates to Quadruplex DNA. The assay can be described thus: Stabilization of AR G-quadruplex oligonucleotide in human 22Rv1 cells assessed as reduction in AR-FL protein level by immunoblotting assay. The class given is cell-based.
Assay [19] concerns Quadruplex DNA. Put plainly: Stabilization of AR G-quadruplex oligonucleotide in human 22Rv1 cells assessed as reduction in AR-Vs protein level by immunoblotting assay. Format: cell-based.
Assay [20] has as its system Quadruplex DNA. Put plainly: Stabilization of AR G-quadruplex oligonucleotide in human LNCAP cells assessed as reduction in PSA protein level by immunoblotting assay. The class given is cell-based. The procedure, abridged:
as §4

Turning to `CN(C)CCCN1C(=O)c2ccc3c4c(c5[nH]c(=O)c(=O)[nH]c5c(c24)C1=O)C(=O)N(CCCN(C)C)C3=O`, the ΔTm was 3.6 °C in assay [1], 6 °C in [2] and under 0.1 °C in assay [3]. The affinity in assay [4], expressed as Kd, was 38.3 nM. In assay [5], this compound displayed an RBA of 47%. In addition, the half-maximal inhibitory concentration (IC50) in assay [6] was 1370 nM; in [7] it was over 10000 nM; in assay [8], over 10000 nM; in assay [9], 10300 nM; in assay [10] it was over 10000 nM.
On to `CN(C)CCN1C(=O)c2ccc3c4c(c(NCCc5ccc(O)c(CN(C)C)c5)cc(c24)C1=O)C(=O)N(CCN(C)C)C3=O`, for which the results for the ΔTm in [1], in [2] and in [3] were 7.2 °C, 10 °C and under 0.1 °C, respectively. The Kd in assay [4] was determined as 34.2 nM. This compound had an RBA in [5] of 52%. Also, the concentration for half-maximal inhibition (IC50) in assay [6] was determined as 350 nM; in [7], 300 nM; in [8], 320 nM; in assay [9], 390 nM; in assay [10] it was 100 nM. Besides, the outcome in assay [11] and in [12] was Active.
Regarding `CN1CCN(c2cc3c4c(c(NCCO)cc5c4c2C(=O)N(CCO)C5=O)C(=O)N(CCO)C3=O)CC1`, the ΔTm in assay [1] was 0.1 °C; in assay [2], 0.4 °C; in assay [3], under 0.1 °C. In addition, the IC50 in assay [6] is 7070 nM; in assay [7], over 10000 nM; in assay [8] it was over 10000 nM; in assay [9] it was over 10000 nM; in assay [10] it was 7670 nM. The Activity result in assay [13] and in assay [14] was “Tde” in each case. Also, the result in [15], in [16], in assay [17], in [18], in [19] and in assay [20] was inactive.
With `CN(C)CCN1C(=O)c2ccc3c4c(c(NCC(=O)Nc5ccc(O)c(CO)c5)cc(c24)C1=O)C(=O)N(CCN(C)C)C3=O`, the ΔTm was 4.5 °C in assay [1], 9.3 °C in assay [2] and under 0.1 °C in [3]. This compound also had a Kd in assay [4] of 43.9 nM. Further, the RBA in assay [5] came to 41%. In addition, the IC50 was 1440 nM in assay [6]; over 10000 nM in [7]; over 10000 nM in assay [8]; 3040 nM in [9]; 3690 nM in assay [10].
`CN(C)CCCNc1cc2c3c(ccc4c3c1C(=O)N(CCCN(C)C)C4=O)C(=O)N(CCCN(C)C)C2=O`: the shift in melting temperature (ΔTm) in [1] turned out to be 11 °C; in [2] it was 13 °C; in assay [3], 5.1 °C. In assay [4], this compound had a Kd of 41.2 nM. Moreover, the RBA in assay [5] came to 43%. For the same compound, the concentration for half-maximal inhibition (IC50) in assay [6] is 590 nM; in assay [7], 3880 nM; in assay [8], 6320 nM; in assay [9], 3400 nM; in assay [10], 2430 nM.
On to `CN(C)CCN1C(=O)c2ccc3c4c(c(C#Cc5ccc(CN(C)C)c(O)c5)cc(c24)C1=O)C(=O)N(CCN(C)C)C3=O`, for which the ΔTm in assay [1] was 5.6 °C; in assay [2] it was 9 °C; in assay [3] it was under 0.1 °C. For the same compound, in assay [4], the Kd came to 21.4 nM. The same compound returned an RBA in [5] of 84%. Moreover, the 50% inhibitory concentration (IC50) worked out at 130 nM in [6]; 550 nM in assay [7]; 340 nM in assay [8]; 590 nM in assay [9]; 970 nM in [10].
Consider `CN(C)CCCN1C(=O)c2ccc3c4c(c(NCCCCNc5cc6c7c(ccc8c7c5C(=O)N(CCCN(C)C)C8=O)C(=O)N(CCCN(C)C)C6=O)cc(c24)C1=O)C(=O)N(CCCN(C)C)C3=O`, for which the shift in melting temperature (ΔTm) in [1] is 11.3 °C; in [2], 19.7 °C; in assay [3] it was 1.9 °C. This compound yielded a Kd in [4] of 92.5 nM. The same compound showed an RBA in assay [5] of 19%. Moreover, the 50% inhibitory concentration (IC50) is 2480 nM in [6]; 3390 nM in assay [7]; 10100 nM in assay [8]; 1930 nM in [9]; over 10000 nM in assay [10].
`CN(C)CCCN1C(=O)c2ccc3c4c(c(NCCCCCCCNc5cc6c7c(ccc8c7c5C(=O)N(CCCN(C)C)C8=O)C(=O)N(CCCN(C)C)C6=O)cc(c24)C1=O)C(=O)N(CCCN(C)C)C3=O`: the results for the thermal shift (ΔTm) in [1], in assay [2] and in assay [3] were 8.3 °C, 17 °C and 1 °C, respectively. This compound came in with a dissociation constant (Kd) in [4] of 182 nM. The RBA in assay [5] was 10%. For the same compound, the IC50 in assay [6] was 1890 nM; in [7], 2190 nM; in assay [8], over 10000 nM; in [9], 6560 nM; in [10], 3450 nM.

For the origin of these results see ChEMBL document CHEMBL4411261, “Down-Regulation of the Androgen Receptor by G-Quadruplex Ligands Sensitizes Castration-Resistant Prostate Cancer Cells to Enzalutamide” (J Med Chem, 2018).
